Values after ≈ are worked out from the molar mass of the structure shown. One block for each compound: values may come before it.
Assays:
Type in all cases: functional
[1] = test system: Escherichia coli; assay: Antibacterial activity against extended-spectrum beta-lactamase producing Escherichia coli isolate 209285 after 18 hrs by CLSI broth microdilution method; conditions: isolate 209285, 18 h
[2] = test system: Escherichia coli; assay: Selectivity index, ratio of MIC for against extended-spectrum beta-lactamase producing Escherichia coli isolate 208687 to MIC for extended-spectrum beta-lactamase producing Escherichia coli isolate 208687 in presence of BPL
[3] = test system: Escherichia coli; assay: Antibacterial activity against extended-spectrum beta-lactamase producing Escherichia coli isolate 106342 after 18 hrs by CLSI broth microdilution method; conditions: isolate 106342, 18 h
[4] = test system: Pseudomonas aeruginosa; assay: Antibacterial activity against IMP-4 producing Pseudomonas aeruginosa isolate 209471 after 18 hrs in presence of BPL by CLSI broth microdilution method; conditions: isolate 209471, 18 h
Method in brief: (§1)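 CLSI broth microdilution against clinical isolates (ESBL E. coli, KPC-2 MDR K. pneumoniae, IMP-4 MDR P. aeruginosa; five per species). Iron limitation: Mueller-Hinton broth supplemented with 16 mg/liter 2,2'-bipyridyl to complex iron and induce iron uptake systems. Read-out: MIC.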

[5] = test system: Klebsiella pneumoniae; assay: Antibacterial activity against KPC-2 producing Klebsiella pneumoniae isolate 209632 after 18 hrs by CLSI broth microdilution method; conditions: isolate 209632, 18 h
[6] = test system: Pseudomonas aeruginosa; assay: Selectivity index, ratio of MIC for against IMP-4 producing Pseudomonas aeruginosa isolate 212886 to MIC for against IMP-4 producing Pseudomonas aeruginosa isolate 212886 in presence of BPL
[7] = test system: Pseudomonas aeruginosa; assay: Antibacterial activity against IMP-4 producing Pseudomonas aeruginosa isolate 209321 after 18 hrs by CLSI broth microdilution method; conditions: isolate 209321, 18 h
[8] = test system: Escherichia coli; assay: Selectivity index, ratio of MIC for against extended-spectrum beta-lactamase producing Escherichia coli isolate 106342 to MIC for extended-spectrum beta-lactamase producing Escherichia coli isolate 106342 in presence of BPL
[9] = test system: Escherichia coli; assay: Antibacterial activity against Escherichia coli isolate 210737 after 18 hrs in presence of BPL by CLSI broth microdilution method; conditions: isolate 210737, 18 h; method in brief: as §1
[10] = test system: Pseudomonas aeruginosa; assay: Antibacterial activity against IMP-4 producing Pseudomonas aeruginosa isolate 208247 after 18 hrs in presence of BPL by CLSI broth microdilution method; conditions: isolate 208247, 18 h; method in brief: as §1
[11] = test system: Klebsiella pneumoniae; assay: Antibacterial activity against KPC-2 producing Klebsiella pneumoniae isolate 209632 after 18 hrs in presence of BPL by CLSI broth microdilution method; conditions: isolate 209632, 18 h; method in brief: as §1
[12] = test system: Klebsiella pneumoniae; assay: Selectivity index, ratio of MIC for against KPC-2 producing Klebsiella pneumoniae isolate 212423 to MIC for against KPC-2 producing Klebsiella pneumoniae isolate 212423 in presence of BPL
[13] = test system: Klebsiella pneumoniae; assay: Selectivity index, ratio of MIC for against KPC-2 producing Klebsiella pneumoniae isolate 212229 to MIC for against KPC-2 producing Klebsiella pneumoniae isolate 212229 in presence of BPL
[14] = test system: Escherichia coli; assay: Antibacterial activity against extended-spectrum beta-lactamase producing Escherichia coli isolate 208687 after 18 hrs by CLSI broth microdilution method; conditions: isolate 208687, 18 h
[15] = test system: Pseudomonas aeruginosa; assay: Selectivity index, ratio of MIC for against IMP-4 producing Pseudomonas aeruginosa isolate 208247 to MIC for against IMP-4 producing Pseudomonas aeruginosa isolate 208247 in presence of BPL
[16] = test system: Pseudomonas aeruginosa; assay: Antibacterial activity against IMP-4 producing Pseudomonas aeruginosa isolate 207272 after 18 hrs in presence of BPL by CLSI broth microdilution method; conditions: isolate 207272, 18 h; method in brief: as §1
[17] = test system: Pseudomonas aeruginosa; assay: Selectivity index, ratio of MIC for against IMP-4 producing Pseudomonas aeruginosa isolate 209471 to MIC for against IMP-4 producing Pseudomonas aeruginosa isolate 209471 in presence of BPL
[18] = test system: Klebsiella pneumoniae; assay: Antibacterial activity against KPC-2 producing Klebsiella pneumoniae isolate 209735 after 18 hrs in presence of BPL by CLSI broth microdilution method; conditions: isolate 209735, 18 h; method in brief: as §1
[19] = test system: Klebsiella pneumoniae; assay: Antibacterial activity against KPC-2 producing Klebsiella pneumoniae isolate 212423 after 18 hrs in presence of BPL by CLSI broth microdilution method; conditions: isolate 212423, 18 h; method in brief: as §1
[20] = test system: Pseudomonas aeruginosa; assay: Antibacterial activity against IMP-4 producing Pseudomonas aeruginosa isolate 212886 after 18 hrs in presence of BPL by CLSI broth microdilution method; conditions: isolate 212886, 18 h; method in brief: as §1
[21] = test system: Klebsiella pneumoniae; assay: Antibacterial activity against KPC-2 producing Klebsiella pneumoniae isolate 212229 after 18 hrs in presence of BPL by CLSI broth microdilution method; conditions: isolate 212229, 18 h; method in brief: as §1
[22] = test system: Pseudomonas aeruginosa; assay: Antibacterial activity against IMP-4 producing Pseudomonas aeruginosa isolate 209471 after 18 hrs by CLSI broth microdilution method; conditions: isolate 209471, 18 h
[23] = test system: Escherichia coli; assay: Selectivity index, ratio of MIC for against extended-spectrum beta-lactamase producing Escherichia coli isolate 209285 to MIC for extended-spectrum beta-lactamase producing Escherichia coli isolate 209285 in presence of BPL
[24] = test system: Pseudomonas aeruginosa; assay: Antibacterial activity against IMP-4 producing Pseudomonas aeruginosa isolate 209321 after 18 hrs in presence of BPL by CLSI broth microdilution method; conditions: isolate 209321, 18 h; method in brief: as §1
[25] = test system: Klebsiella pneumoniae; assay: Selectivity index, ratio of MIC for against KPC-2 producing Klebsiella pneumoniae isolate 212232 to MIC for against KPC-2 producing Klebsiella pneumoniae isolate 212232 in presence of BPL
[26] = test system: Klebsiella pneumoniae; assay: Antibacterial activity against KPC-2 producing Klebsiella pneumoniae isolate 212232 after 18 hrs in presence of BPL by CLSI broth microdilution method; conditions: isolate 212232, 18 h; method in brief: as §1
[27] = test system: Pseudomonas aeruginosa; assay: Antibacterial activity against IMP-4 producing Pseudomonas aeruginosa isolate 207272 after 18 hrs by CLSI broth microdilution method; conditions: isolate 207272, 18 h
[28] = test system: Pseudomonas aeruginosa; assay: Selectivity index, ratio of MIC for against IMP-4 producing Pseudomonas aeruginosa isolate 207272 to MIC for against IMP-4 producing Pseudomonas aeruginosa isolate 207272 in presence of BPL
[29] = test system: Escherichia coli; assay: Antibacterial activity against Escherichia coli isolate 210737 after 18 hrs by CLSI broth microdilution method; conditions: isolate 210737, 18 h
[30] = test system: Escherichia coli; assay: Antibacterial activity against extended-spectrum beta-lactamase producing Escherichia coli isolate 212648 after 18 hrs in presence of BPL by CLSI broth microdilution method; conditions: isolate 212648, 18 h; method in brief: as §1
[31] = test system: Escherichia coli; assay: Selectivity index, ratio of MIC for against Escherichia coli isolate 210737 to MIC for Escherichia coli isolate 210737 in presence of BPL
[32] = test system: Klebsiella pneumoniae; assay: Antibacterial activity against KPC-2 producing Klebsiella pneumoniae isolate 209735 after 18 hrs by CLSI broth microdilution method; conditions: isolate 209735, 18 h
[33] = test system: Pseudomonas aeruginosa; assay: Selectivity index, ratio of MIC for against IMP-4 producing Pseudomonas aeruginosa isolate 209321 to MIC for against IMP-4 producing Pseudomonas aeruginosa isolate 209321 in presence of BPL
[34] = test system: Escherichia coli; assay: Antibacterial activity against extended-spectrum beta-lactamase producing Escherichia coli isolate 212648 after 18 hrs by CLSI broth microdilution method; conditions: isolate 212648, 18 h
[35] = test system: Escherichia coli; assay: Antibacterial activity against extended-spectrum beta-lactamase producing Escherichia coli isolate 208687 after 18 hrs in presence of BPL by CLSI broth microdilution method; conditions: isolate 208687, 18 h; method in brief: as §1
[36] = test system: Escherichia coli; assay: Antibacterial activity against extended-spectrum beta-lactamase producing Escherichia coli isolate 209285 after 18 hrs in presence of BPL by CLSI broth microdilution method; conditions: isolate 209285, 18 h; method in brief: as §1
[37] = test system: Escherichia coli; assay: Selectivity index, ratio of MIC for against extended-spectrum beta-lactamase producing Escherichia coli isolate 212648 to MIC for extended-spectrum beta-lactamase producing Escherichia coli isolate 212648 in presence of BPL
[38] = test system: Klebsiella pneumoniae; assay: Selectivity index, ratio of MIC for against KPC-2 producing Klebsiella pneumoniae isolate 209735 to MIC for against KPC-2 producing Klebsiella pneumoniae isolate 209735 in presence of BPL
[39] = test system: Pseudomonas aeruginosa; assay: Antibacterial activity against IMP-4 producing Pseudomonas aeruginosa isolate 208247 after 18 hrs by CLSI broth microdilution method; conditions: isolate 208247, 18 h
[40] = test system: Escherichia coli; assay: Antibacterial activity against extended-spectrum beta-lactamase producing Escherichia coli isolate 106342 after 18 hrs in presence of BPL by CLSI broth microdilution method; conditions: isolate 106342, 18 h; method in brief: as §1
[41] = test system: Klebsiella pneumoniae; assay: Antibacterial activity against KPC-2 producing Klebsiella pneumoniae isolate 212229 after 18 hrs by CLSI broth microdilution method; conditions: isolate 212229, 18 h
[42] = test system: Klebsiella pneumoniae; assay: Selectivity index, ratio of MIC for against KPC-2 producing Klebsiella pneumoniae isolate 209632 to MIC for against KPC-2 producing Klebsiella pneumoniae isolate 209632 in presence of BPL
[43] = test system: Klebsiella pneumoniae; assay: Antibacterial activity against KPC-2 producing Klebsiella pneumoniae isolate 212232 after 18 hrs by CLSI broth microdilution method; conditions: isolate 212232, 18 h
[44] = test system: Klebsiella pneumoniae; assay: Antibacterial activity against KPC-2 producing Klebsiella pneumoniae isolate 212423 after 18 hrs by CLSI broth microdilution method; conditions: isolate 212423, 18 h
[45] = test system: Pseudomonas aeruginosa; assay: Antibacterial activity against IMP-4 producing Pseudomonas aeruginosa isolate 212886 after 18 hrs by CLSI broth microdilution method; conditions: isolate 212886, 18 h

MIC [1]: 32 µg/mL (≈ 43.2 µM) | MIC [3]: 16 µg/mL (≈ 21.6 µM) | MIC [4]: > 64 µg/mL | MIC [5]: > 64 µg/mL | MIC [7]: 64 µg/mL (≈ 86.4 µM) | MIC [9]: 8 µg/mL | MIC [10]: 64 µg/mL | MIC [11]: > 64 µg/mL | MIC [14]: 32 µg/mL (≈ 43.2 µM) | MIC [16]: 64 µg/mL | MIC [18]: > 64 µg/mL | MIC [19]: > 64 µg/mL | MIC [20]: > 64 µg/mL | MIC [21]: > 64 µg/mL | MIC [22]: > 64 µg/mL | MIC [24]: 32 µg/mL | MIC [26]: 16 µg/mL | MIC [27]: 64 µg/mL (≈ 86.4 µM) | MIC [29]: 16 µg/mL (≈ 21.6 µM) | MIC [30]: 16 µg/mL | MIC [32]: > 64 µg/mL | MIC [34]: 32 µg/mL (≈ 43.2 µM) | MIC [35]: 4 µg/mL | MIC [36]: 16 µg/mL | MIC [39]: 64 µg/mL (≈ 86.4 µM) | MIC [40]: 16 µg/mL | MIC [41]: > 64 µg/mL | MIC [43]: > 64 µg/mL | MIC [44]: > 64 µg/mL | MIC [45]: > 64 µg/mL
Structure (SMILES): CC(C)C(O/N=C(\C(=O)N[C@@H]1C(=O)N(S(=O)(=O)O)[C@@H]1COC(=O)CNC(=O)c1cc(=O)c(O)c[nH]1)c1csc(N)n1)c1cc(=O)c(O)cn1O (stereo partly specified)
Selectivity Index [2]: 8 | Selectivity Index [6]: 1 - 2 | Selectivity Index [8]: 1 | Selectivity Index [12]: 4 | Selectivity Index [13]: 4 | Selectivity Index [15]: 1 | Selectivity Index [17]: 1 - 2 | Selectivity Index [23]: 2 | Selectivity Index [25]: >4 | Selectivity Index [28]: 1 | Selectivity Index [31]: 2 | Selectivity Index [33]: 2 | Selectivity Index [37]: 2 | Selectivity Index [38]: 4 | Selectivity Index [42]: 4

MIC [1]: > 64 µg/mL | MIC [3]: 64 µg/mL (≈ 118 µM) | MIC [4]: > 64 µg/mL | MIC [5]: > 64 µg/mL | MIC [7]: 64 µg/mL (≈ 118 µM) | MIC [9]: > 64 µg/mL | MIC [10]: 32 µg/mL | MIC [11]: > 64 µg/mL | MIC [14]: > 64 µg/mL | MIC [16]: > 64 µg/mL | MIC [18]: > 64 µg/mL | MIC [19]: > 64 µg/mL | MIC [20]: > 64 µg/mL | MIC [21]: > 64 µg/mL | MIC [22]: > 64 µg/mL | MIC [24]: 64 µg/mL | MIC [26]: > 64 µg/mL | MIC [27]: > 64 µg/mL | MIC [29]: > 64 µg/mL | MIC [30]: > 64 µg/mL | MIC [32]: > 64 µg/mL | MIC [34]: > 64 µg/mL | MIC [35]: > 64 µg/mL | MIC [36]: > 64 µg/mL | MIC [39]: 64 µg/mL (≈ 118 µM) | MIC [40]: 64 µg/mL | MIC [41]: > 64 µg/mL | MIC [43]: > 64 µg/mL | MIC [44]: > 64 µg/mL | MIC [45]: > 64 µg/mL
Structure (SMILES): C#CC1[C@H](NC(=O)/C(=N\OC(c2cc(=O)c(O)cn2O)C(C)C)c2csc(N)n2)C(=O)N1S(=O)(=O)O (stereo partly specified)
Selectivity Index [6]: 1 - 2 | Selectivity Index [8]: 1 | Selectivity Index [15]: 2 | Selectivity Index [17]: 1 - 2 | Selectivity Index [28]: 1 - 2 | Selectivity Index [33]: 1
